# Test results taken from ChEMBL document CHEMBL4043282, “Discovery of the First Potent, Selective, and Orally Bioavailable Signal Peptide Peptidase-Like 2a (SPPL2a) Inhibitor Displaying Pronounced Immunomodulatory Effects In Vivo” (J Med Chem, 2018).
# Calls of active or inactive are those of the source. No cut-off for these calls is given here.
# Test system: Rattus norvegicus
# Experiment: In vivo inhibition of SPPL2a in Lewis rat assessed as accumulation of CD74/p8 in blood at 3 mg/kg first dose administered via oral gavage followed by second dose after 8 hrs measured 16 hrs post second dose by Western blot method
# Type: functional, organism-based
# Procedure, shortened: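 Rat blood (200 μL) red cells lysed with RBC lysis buffer three times, pellet lysed in Tris pH 6.8/NaCl/EDTA/Triton X-100/deoxycholate with protease inhibitors; Western blot for CD74/p8 with affinity-purified antibody specific for rat CD74/p8 at 1:200.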
structure (smiles),measurement,value
Cc1ncc(F)cc1NC(=O)C[C@H](C(=O)N[C@@H]1C(=O)N2CC3(CC3)CN2C(=O)c2ccccc21)C1CC1,inhibition,Active
